Assay results published in ChEMBL document CHEMBL3046880, “Syntheses and herbicidal activities of novel triazolinone derivatives” (J Agric Food Chem, 2008).

What was measured:
Assay type in all cases: functional
Echinochloa crus-galli = test: Herbicidal activity against Echinochloa crus-galli (barnyard grass) assessed as growth inhibition at 150 g of active ingredient/ha administered using post-emergence treatment measured 15 days post treatment protocol under greenhouse conditions
Method in brief: (§1)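 Test agents were formulated as 100 g/L emulsified concentrates (DMF solvent, TW-80 emulsifier), diluted with water and sprayed postemergence on pot-grown weeds. Seeds were sown 1-3 cm deep in clay soil (pH 6.5, 1.6% organic matter, 37.3% clay, CEC […]) and grown at 15–30 °C in a greenhouse. Dicots were treated at the two-leaf stage. Untreated and DMF-treated plants served as controls. Activity was scored visually 15 days after treatment.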

Amaranthus retroflexus = test: Herbicidal activity against Amaranthus retroflexus assessed as growth inhibition at 150 g of active ingredient/ha administered using post-emergence treatment measured 15 days post treatment protocol under greenhouse conditions; method in brief: as §1
Setaria viridis = test: Herbicidal activity against Setaria viridis (green foxtail) assessed as growth inhibition at 150 g of active ingredient/ha administered using post-emergence treatment measured 15 days post treatment protocol under greenhouse conditions; method in brief: as §1
Chenopodium album = test: Herbicidal activity against Chenopodium album assessed as growth inhibition at 150 g of active ingredient/ha administered using post-emergence treatment measured 15 days post treatment protocol under greenhouse conditions; method in brief: as §1
Brassica juncea = test: Herbicidal activity against Brassica juncea assessed as growth inhibition at 150 g of active ingredient/ha administered using post-emergence treatment measured 15 days post treatment protocol under greenhouse conditions; method in brief: as §1
Digitaria sanguinalis = test: Herbicidal activity against Digitaria sanguinalis (hairy crabgrass) assessed as growth inhibition at 150 g of active ingredient/ha administered using post-emergence treatment measured 15 days post treatment protocol under greenhouse conditions; method in brief: as §1

SMILES	growth inhibition (GI) (Echinochloa crus-galli) [%]	growth inhibition (GI) (Amaranthus retroflexus) [%]	growth inhibition (GI) (Setaria viridis) [%]	growth inhibition (GI) (Chenopodium album) [%]	growth inhibition (GI) (Brassica juncea) [%]	growth inhibition (GI) (Digitaria sanguinalis) [%]
Cc1nn(-c2cc(N3C(=O)c4ccccc4C3=O)c(Br)cc2F)c(=O)n1C(F)F	50	100	>80	>80	>80	>80
Cc1nn(-c2cc(N3C(=O)c4ccccc4C3=O)c(Cl)cc2Cl)c(=O)n1C(F)F	50	100	50	100	<50	50
Cc1nn(-c2cc(N3C(=O)c4ccccc4C3=O)c(F)cc2Br)c(=O)n1C(F)F	<50	<50	<50	<50	<50	<50
Cc1nn(-c2cc(N3C(=O)c4ccccc4C3=O)ccc2Cl)c(=O)n1C(F)F	<50	<50	<50	<50	<50	<50
Cc1nn(-c2cc(N3C(=O)C4=C(CCCC4)C3=O)c(Br)cc2F)c(=O)n1C(F)F	50	100	50	100	<50	50
Cc1nn(-c2cc(N3C(=O)C4=C(CCCC4)C3=O)c(Cl)cc2Cl)c(=O)n1C(F)F	50	100	50	100	<50	50
Cc1nn(-c2cc(N3C(=O)C4=C(CCCC4)C3=O)c(F)cc2Br)c(=O)n1C(F)F	<50	50	<50	<50	50	<50
Cc1nn(-c2cc(N3C(=O)C4=C(CCCC4)C3=O)ccc2Cl)c(=O)n1C(F)F	<50	<50	<50	<50	<50	<50
Cc1nn(-c2cc(N3C(=O)C4CCCCC4C3=O)c(Br)cc2F)c(=O)n1C(F)F (stereo not given)	50	100	50	100	50	50
Cc1nn(-c2cc(N3C(=O)C4CCCCC4C3=O)c(Cl)cc2Cl)c(=O)n1C(F)F (stereo not given)	<50	100	<50	>80	<50	<50
Cc1nn(-c2cc(N3C(=O)C4CCCCC4C3=O)c(F)cc2Br)c(=O)n1C(F)F (stereo not given)	<50	<50	<50	50	50	<50
Cc1nn(-c2cc(N3C(=O)C4CCCCC4C3=O)ccc2Cl)c(=O)n1C(F)F (stereo not given)	<50	<50	<50	<50	<50	<50
Cc1nn(-c2cc(NC(=O)Nc3ccccc3)ccc2Cl)c(=O)n1C(F)F	<50	<50	<50	<50	<50	<50
Cc1nn(-c2cc(NC(=O)Nc3ccc(Cl)cc3)ccc2Cl)c(=O)n1C(F)F	<50	<50	<50	<50	<50	<50
Cc1nn(-c2cc(NC(=O)Nc3ccccc3)c(Br)cc2F)c(=O)n1C(F)F	<50	<50	<50	<50	<50	<50
Cc1nn(-c2cc(NC(=O)Nc3ccc(Cl)cc3)c(Br)cc2F)c(=O)n1C(F)F	<50	<50	<50	<50	<50	<50
Cc1nn(-c2cc(NC(=O)Nc3ccccc3)c(F)cc2Br)c(=O)n1C(F)F	<50	<50	<50	<50	<50	<50
Cc1nn(-c2cc(NC(=O)Nc3ccc(Cl)cc3)c(F)cc2Br)c(=O)n1C(F)F	<50	<50	<50	<50	<50	<50
Cc1nn(-c2cc(NC(=O)Nc3ccccc3)c(Cl)cc2Cl)c(=O)n1C(F)F	<50	<50	<50	<50	<50	<50
Cc1nn(-c2cc(NC(=O)Nc3ccc(Cl)cc3)c(Cl)cc2Cl)c(=O)n1C(F)F	<50	<50	<50	<50	<50	<50
